Calls of active or inactive are those of the source. The rule behind the calls is not given here.

In data set [1] the target is T1, Proteinase-activated receptor 1 (Homo sapiens, UniProt P25116).
T1 sequence (P25116 whole entry): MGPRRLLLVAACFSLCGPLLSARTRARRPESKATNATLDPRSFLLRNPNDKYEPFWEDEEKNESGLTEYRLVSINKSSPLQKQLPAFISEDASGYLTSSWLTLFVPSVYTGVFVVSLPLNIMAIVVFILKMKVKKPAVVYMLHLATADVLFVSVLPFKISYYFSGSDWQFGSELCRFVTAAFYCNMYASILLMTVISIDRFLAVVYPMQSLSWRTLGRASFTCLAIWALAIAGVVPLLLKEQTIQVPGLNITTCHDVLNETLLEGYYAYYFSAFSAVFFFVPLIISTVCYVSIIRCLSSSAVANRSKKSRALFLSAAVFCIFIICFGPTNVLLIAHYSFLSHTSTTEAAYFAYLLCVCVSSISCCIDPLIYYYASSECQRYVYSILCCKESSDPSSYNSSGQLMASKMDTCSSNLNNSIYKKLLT
In words: Antagonist activity at human PAR1 expressed in Ga15-HEK293 cells assessed as reduction in PAR1 AP SFFLRR-NH2-induced cytosolic calcium incubated for 24 hrs by FLIPR - calcium mobilization assay. Format: functional, cell-based. In outline:
(§1)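 HEK293/Gα15 cells stably expressing human PAR1, PAR2 or PAR4, seeded at 45,000 cells/well and grown for 24 h at 37 °C, 5% CO₂. Cells loaded with calcium dye for 60 min at 37 °C in the dark. Compounds diluted from DMSO in HBSS and preincubated in the dark at room temperature. Agonists: SFFLRR (PAR1), 2-furoyl-LIGRLO-NH₂ (PAR2), AYPGKF-NH₂ (PAR4). Fluorescence read on FLIPR; 10-point half-log curves; mean of ≥2 determinations.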
(A change in cytosolic calcium serves as a functional read-out for many receptors and channels.)

A short description of data set [2]: Metabolic stability in rat liver microsomes assessed as intrinsic clearance incubated for 60 mins by LC-MS/MS analysis. The data set is classed as ADME, Microsome. Particulars: 1 h. In outline: (§2)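 Human, rat or mouse liver microsomes in potassium phosphate buffer at pH ~7.4, warmed to 37 °C with compound (DMSO stock diluted in acetonitrile). Reaction started with NADPH; no-NADPH negative controls. Aliquots taken at 0 and 60 min, quenched in ice-cold acetonitrile with internal standard, and parent measured by LC/MS/MS. t1/2 = 0.693/k from ln concentration vs time; CLint derived from t1/2. Triplicate; mean ± SD.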

Data set [3] in a line: Cytotoxicity against HEK293T cells assessed as cell viability at 10 uM incubated for 48 hrs by CCK-8 assay. The data set is classed as cell-based, HEK-293T. Particulars: human, read-out: Activity. In outline: (§3)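 HEK293 cells in exponential growth, 4000/well, left to adhere overnight, then exposed to three compound concentrations for 48 h. Equal-volume DMSO served as control. CCK-8 added for 2 h at 37 °C in the dark, absorbance read at 450 nm. Viability = OD sample/OD control × 100; mean ± SD, n=3.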

The target of data set [4] is T2, Proteinase-activated receptor 2 (Homo sapiens, UniProt P55085).
T2 sequence (P55085 whole entry): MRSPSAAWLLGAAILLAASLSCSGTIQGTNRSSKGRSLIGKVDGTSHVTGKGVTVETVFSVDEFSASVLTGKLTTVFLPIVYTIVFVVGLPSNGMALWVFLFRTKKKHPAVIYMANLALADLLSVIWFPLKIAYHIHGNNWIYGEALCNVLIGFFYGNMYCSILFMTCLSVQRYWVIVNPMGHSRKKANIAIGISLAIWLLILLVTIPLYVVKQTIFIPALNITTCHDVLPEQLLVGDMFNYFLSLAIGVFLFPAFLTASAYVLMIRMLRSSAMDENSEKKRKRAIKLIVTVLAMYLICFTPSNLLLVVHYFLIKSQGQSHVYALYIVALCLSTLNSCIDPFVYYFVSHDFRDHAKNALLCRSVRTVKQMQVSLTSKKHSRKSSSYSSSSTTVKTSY
The data set can be described thus: Antagonist activity at human PAR2 expressed in Ga15-HEK293 cells assessed as reduction in PAR2 AP 2-furoyl-LIGRLO-NH2-induced cytosolic calcium incubated for 24 hrs by FLIPR - calcium mobilization assay. The data set is classed as functional, cell-based. An outline of the steps: as §1

Data set [5] is described as follows: Metabolic stability in mouse liver microsomes assessed as intrinsic clearance incubated for 60 mins by LC-MS/MS analysis. The data set is classed as ADME, Microsome. Particulars: 1 h. In outline: as §2
Data set [6] has as its system Platelet. In words: Antiplatelet activity against U46619-induced human platelet aggregation in platelet in platelet rich plasma assessed as inhibition of platelet aggregation at 10 uM by photo-turbidimetry method. The data set is classed as functional, cell-based. In outline:
(§4)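 Human PRP prepared as for the aggregation assay and adjusted to 3×10⁸/mL. Compound preincubated for 5 min at 37 °C, then aggregation triggered by AYPGKF, SFLLRN, collagen, ADP or U46619. Maximum percent inhibition taken from 5 min light-transmittance traces. Mean ± SD, n=3.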

For data set [7], the target named is T3, Proteinase-activated receptor 4 (Homo sapiens, UniProt Q96RI0).
T3 sequence (Q96RI0 whole entry): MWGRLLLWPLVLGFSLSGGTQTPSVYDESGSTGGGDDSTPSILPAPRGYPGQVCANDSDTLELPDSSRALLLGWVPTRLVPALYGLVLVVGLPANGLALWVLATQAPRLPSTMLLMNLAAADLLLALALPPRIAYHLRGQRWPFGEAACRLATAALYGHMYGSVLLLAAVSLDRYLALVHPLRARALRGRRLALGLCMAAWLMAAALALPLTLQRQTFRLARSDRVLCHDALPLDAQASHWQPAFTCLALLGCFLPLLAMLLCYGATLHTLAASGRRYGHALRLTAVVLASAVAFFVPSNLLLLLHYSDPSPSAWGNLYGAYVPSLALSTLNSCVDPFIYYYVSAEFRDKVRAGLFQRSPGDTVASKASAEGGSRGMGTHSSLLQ
The data set can be described thus: Antagonist activity at human PAR4 expressed in Ga15-HEK293 cells assessed as reduction in PAR4 AP AYPGKF-NH2-induced cytosolic calcium incubated for 24 hrs by FLIPR - calcium mobilization assay. The data set is classed as functional, cell-based. In outline:
as §1

Data set [8] has as its system Platelet. In words: Antiplatelet activity against ADP-induced human platelet aggregation in platelet in platelet rich plasma assessed as inhibition of platelet aggregation at 10 uM by photo-turbidimetry method. Format: functional, cell-based. An outline of the steps:
as §4

Data set [9] is described as follows: Cytotoxicity against HEK293T cells assessed as cell viability at 1 uM incubated for 48 hrs by CCK-8 assay. Format: cell-based, HEK-293T. Particulars: human, read-out: Activity. In outline: as §3
For orientation: Tetrazolium assays rely on reduction of a dye to a coloured formazan, in cell work by metabolically active cells.

The nature of data set [10]: Metabolic stability in human liver microsomes assessed as half life incubated for 60 mins by LC-MS/MS analysis. The data set is classed as ADME, Microsome. In general terms: Liver microsomes are vesicles of endoplasmic reticulum, rich in cytochrome P450 enzymes.
The nature of data set [11]: Metabolic stability in human liver microsomes assessed as intrinsic clearance incubated for 60 mins by LC-MS/MS analysis. The data set is classed as ADME, Microsome. Particulars: 1 h.
Data set [12] deals with Platelet. In words: Antiplatelet activity against collagen-induced human platelet aggregation in platelet in platelet rich plasma assessed as inhibition of platelet aggregation at 10 uM by photo-turbidimetry method. Format: functional, cell-based. In outline:
as §4

Data set [13] relates to Platelet. The data set can be described thus: Antiplatelet activity against SFLLRN-NH2-induced human platelet in platelet rich plasma assessed as inhibition of platelet aggregation at 10 uM by photo-turbidimetry method. The data set is classed as functional, cell-based. An outline of the steps:
as §4

Data set [14] deals with Platelet. In words: Antiplatelet activity against AYPGKF-NH2-induced human platelet in platelet rich plasma assessed as inhibition of platelet aggregation at 10 uM by photo-turbidimetry method. Format: functional, cell-based. In outline:
as §4

Data set [15] is described as follows: Metabolic stability in rat liver microsomes assessed as half life incubated for 60 mins by LC-MS/MS analysis. Format: ADME, Microsome. In outline:
as §2

Data set [16] can be described thus: Cytotoxicity against HEK293T cells assessed as cell viability at 20 uM incubated for 48 hrs by CCK-8 assay. The following applies: human, read-out: Activity. The data set is classed as cell-based, HEK-293T. In outline:
as §3

Data set [17] can be described thus: Metabolic stability in mouse liver microsomes assessed as half life incubated for 60 mins by LC-MS/MS analysis. The data set is classed as ADME, Microsome. An outline of the steps: as §2

By IC50 is commonly meant the midpoint of a concentration-inhibition curve. For orientation: half-life means how long it takes for the measured level to halve. For the compound `Cc1cc(-c2nc3c(Cl)cc(OCCNS(=O)(=O)c4ccc(C(F)(F)F)cc4)cc3s2)c2ncn(C)c(=O)c2c1`, the IC50 in data set [1] was more than 3160 nM; in data set [4] it was more than 1000 nM; in data set [7] it was 1.2 nM. The CLH worked out at 7.73 mL/min/g in data set [2], 12.8 mL/min/g in [5] and 3.51 mL/min/g in [11]. For the same compound, the viability at 48 h, 10 µM in data set [3] was 76.8%. The result in the data set on Platelet [6], with Platelet [8], in the data set on Platelet [12] and in the data set with Platelet [13] was inactive. In addition, in [9], the viability at 48 h, 1 µM was 87.7%. The half-life in data set [10] came to 7.4 h; in data set [15] it was 5.38 h; in [17], 7.13 h. The outcome with Platelet [14] was Active. Besides, the viability at 48 h, 20 µM in data set [16] worked out at 61.8%.
Take `COc1cc(Cl)c2nc(-c3cc(C)cc4c(=O)n(C)cnc34)sc2c1`: the concentration for half-maximal inhibition (IC50) is more than 3160 nM in data set [1], more than 1000 nM in data set [4] and 0.53 nM in data set [7]. For the same compound, the CLH in [2] came out at 78.1 mL/min/g; in [5] it was 19.3 mL/min/g; in [11], 36.6 mL/min/g. Also, the viability at 48 h, 10 µM in data set [3] was 73.7%. Further, the outcome in the data set with Platelet [6], with Platelet [8], with Platelet [12] and with Platelet [13] was inactive. Moreover, in [9], the viability at 48 h, 1 µM turned out to be 91.3%. In addition, the half-life in data set [10] came to 0.71 h; in data set [15], 0.532 h; in data set [17] it was 4.7 h. Moreover, in the data set with Platelet [14], the outcome was Active. In addition, in data set [16], the viability at 48 h, 20 µM was 59.3%.

The values above are taken from ChEMBL document CHEMBL4842351, “Synthesis and evaluation of novel and potent protease activated receptor 4 (PAR4) antagonists based on a quinazolin-4(3H)-one scaffold” (Eur J Med Chem, 2021).
